{"source": "ChEMBL document CHEMBL1150163", "about": "“Steroidal glycosides from the leaves of Cestrum nocturnum” (2002)", "data": [{"system": "HSC-2", "assay": "Cytotoxicity against human HSC2 cells after 24 hrs by MTT assay", "assay_type": "functional", "conditions": "HSC-2, 24 h, read-out: LD50 (the source's name)", "outline": "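HSC-2 oral squamous carcinoma cells grown as monolayers in DMEM with 10% heat-inactivated FBS, 37 °C, 5% CO2. Seeded at 6 × 10^3 cells/well, incubated 24 h, washed, then exposed to compounds for 24 h. MTT (0.2 mg/mL) for 4 h, DMSO lysis, absorbance at 540 nm. LD50 (50% reduction in viable cells) read from dose-response curve.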", "units": {"CC50": "µg/mL"}, "values": [{"smiles": "CC(=O)C1=CC[C@H]2[C@@H]3CC=C4C[C@@H](O[C@@H]5O[C@H](CO)[C@H](O[C@@H]6O[C@H](CO)[C@@H](O)[C@H](O[C@@H]7OC[C@@H](O)[C@H](O)[C@H]7O)[C@H]6O[C@@H]6O[C@H](CO)[C@@H](O)[C@H](O[C@@H]7O[C@H](CO)[C@@H](O)[C@H](O)[C@H]7O)[C@H]6O)[C@H](O)[C@H]5O)[C@H](O)C[C@]4(C)[C@H]3CC[C@]12C", "CC50": 192}, {"smiles": "CC(=O)[C@H]1[C@@H](OC(=O)CC[C@@H](C)CO[C@@H]2O[C@H](CO)[C@@H](O)[C@H](O)[C@H]2O)C[C@H]2[C@@H]3CC=C4C[C@@H](O[C@@H]5O[C@H](CO)[C@H](O[C@@H]6O[C@H](CO)[C@@H](O)[C@H](O[C@@H]7OC[C@@H](O)[C@H](O)[C@H]7O)[C@H]6O[C@@H]6O[C@H](CO)[C@@H](O)[C@H](O[C@@H]7O[C@H](CO)[C@@H](O)[C@H](O)[C@H]7O)[C@H]6O)[C@H](O)[C@H]5O)[C@H](O)C[C@]4(C)[C@H]3CC[C@@]21C", "CC50": "> 300"}, {"smiles": "C[C@@H]1CC[C@@]2(OC1)O[C@H]1C[C@H]3[C@@H]4CC=C5C[C@@H](O[C@@H]6O[C@H](CO)[C@H](O[C@@H]7O[C@H](CO)[C@@H](O)[C@H](O[C@@H]8OC[C@@H](O)[C@H](O)[C@H]8O)[C@H]7O[C@@H]7O[C@H](CO)[C@@H](O)[C@H](O[C@@H]8O[C@H](CO)[C@@H](O)[C@H](O)[C@H]8O)[C@H]7O)[C@H](O)[C@H]6O)[C@H](O)C[C@]5(C)[C@H]4CC[C@]3(C)[C@H]1[C@@H]2C", "CC50": 2.7}, {"smiles": "C[C@@H]1C(=O)O[C@H]2C[C@H]3[C@@H]4CC=C5C[C@@H](O[C@@H]6O[C@H](CO)[C@H](O[C@@H]7O[C@H](CO)[C@@H](O)[C@H](O[C@@H]8OC[C@@H](O)[C@H](O)[C@H]8O)[C@H]7O[C@@H]7O[C@H](CO)[C@@H](O)[C@H](O[C@@H]8O[C@H](CO)[C@@H](O)[C@H](O)[C@H]8O)[C@H]7O)[C@H](O)[C@H]6O)[C@H](O)C[C@]5(C)[C@H]4CC[C@]3(C)[C@H]21", "CC50": "> 300"}, {"smiles": "CO[C@]1(CC[C@@H](C)CO[C@@H]2O[C@H](CO)[C@@H](O)[C@H](O)[C@H]2O)O[C@H]2C[C@H]3[C@@H]4CC=C5C[C@@H](O[C@@H]6O[C@H](CO)[C@H](O[C@@H]7O[C@H](CO)[C@@H](O)[C@H](O[C@@H]8OC[C@@H](O)[C@H](O)[C@H]8O)[C@H]7O[C@@H]7O[C@H](CO)[C@@H](O)[C@H](O[C@@H]8O[C@H](CO)[C@@H](O)[C@H](O)[C@H]8O)[C@H]7O)[C@H](O)[C@H]6O)[C@H](O)C[C@]5(C)[C@H]4CC[C@]3(C)[C@H]2[C@@H]1C", "CC50": 6.1}, {"smiles": "CC1=C(CC[C@@H](C)CO[C@@H]2O[C@H](CO)[C@@H](O)[C@H](O)[C@H]2O)O[C@H]2C[C@H]3[C@@H]4CC=C5C[C@@H](O[C@@H]6O[C@H](CO)[C@H](O[C@@H]7O[C@H](CO)[C@@H](O)[C@H](O[C@@H]8OC[C@@H](O)[C@H](O)[C@H]8O)[C@H]7O[C@@H]7O[C@H](CO)[C@@H](O)[C@H](O[C@@H]8O[C@H](CO)[C@@H](O)[C@H](O)[C@H]8O)[C@H]7O)[C@H](O)[C@H]6O)[C@H](O)C[C@]5(C)[C@H]4CC[C@]3(C)[C@@H]12", "CC50": "> 300"}, {"smiles": "C/C(C(=O)CC[C@@H](C)CO[C@@H]1O[C@H](CO)[C@@H](O)[C@H](O)[C@H]1O)=C1/C(=O)C[C@H]2[C@@H]3CC=C4C[C@@H](O[C@@H]5O[C@H](CO)[C@H](O[C@@H]6O[C@H](CO)[C@@H](O)[C@H](O[C@@H]7OC[C@@H](O)[C@H](O)[C@H]7O)[C@H]6O[C@@H]6O[C@H](CO)[C@@H](O)[C@H](O[C@@H]7O[C@H](CO)[C@@H](O)[C@H](O)[C@H]7O)[C@H]6O)[C@H](O)[C@H]5O)[C@H](O)C[C@]4(C)[C@H]3CC[C@]12C", "CC50": 281}, {"smiles": "C/C(C(=O)CC[C@@H](C)CO[C@@H]1O[C@H](CO)[C@@H](O)[C@H](O)[C@H]1O)=C1/C(=O)C[C@H]2[C@@H]3CC=C4C[C@@H](O[C@@H]5O[C@H](CO)[C@H](O[C@@H]6O[C@H](CO)[C@@H](O)[C@H](O[C@@H]7OC[C@@H](O)[C@H](O)[C@H]7O)[C@H]6O[C@@H]6O[C@H](CO)[C@@H](O)[C@H](O)[C@H]6O)[C@H](O)[C@H]5O)[C@H](O)C[C@]4(C)[C@H]3CC[C@]12C", "CC50": "> 300"}, {"smiles": "C[C@@H]1CC[C@@]2(OC1)O[C@H]1C[C@H]3[C@@H]4CC=C5C[C@@H](O[C@@H]6O[C@H](CO)[C@H](O[C@@H]7O[C@H](CO)[C@@H](O)[C@H](O[C@@H]8OC[C@@H](O)[C@H](O)[C@H]8O)[C@H]7O[C@@H]7O[C@H](CO)[C@@H](O)[C@H](O[C@@H]8O[C@H](CO)[C@@H](O)[C@H](O)[C@H]8O)[C@H]7O)[C@H](O)[C@H]6O)[C@H](O)C[C@]5(C)[C@H]4CC[C@]3(C)[C@@]1(O)[C@@H]2C", "CC50": 4.4}, {"smiles": "C[C@H]1CO[C@]2(C[C@@H]1O[C@@H]1O[C@H](CO)[C@@H](O)[C@H](O)[C@H]1O)O[C@H]1C[C@H]3[C@@H]4CC=C5C[C@@H](O[C@@H]6O[C@H](CO)[C@H](O[C@@H]7O[C@H](CO)[C@@H](O)[C@H](O[C@@H]8OC[C@@H](O)[C@H](O)[C@H]8O)[C@H]7O[C@@H]7O[C@H](CO)[C@@H](O)[C@H](O[C@@H]8O[C@H](CO)[C@@H](O)[C@H](O)[C@H]8O)[C@H]7O)[C@H](O)[C@H]6O)[C@H](O)C[C@]5(C)[C@H]4CC[C@]3(C)[C@H]1[C@@H]2C", "CC50": "> 300"}, {"smiles": "COc1cccc2c1C(=O)c1c(O)c3c(c(O)c1C2=O)C[C@@](O)(C(=O)CO)C[C@@H]3O[C@H]1C[C@H](N)[C@H](O)[C@H](C)O1", "note": "[DOXORUBICIN]", "CC50": 2.5}]}]}
